Results from ChEMBL document CHEMBL1914423, “New imidazo[2,1-b]thiazole derivatives: synthesis, in vitro anticancer evaluation, and in silico studies” (Eur J Med Chem, 2011).

Key:
[1] = system: HL-60(TB); assay: Anticancer activity against human HL-60(TB) cells assessed as cell growth at 10^-5 M after 48 hrs by SRB assay; assay type: functional; conditions: HL-60, 48 h, read-out: Activity
In short: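 NCI-60 single-dose screen. Cells in RPMI 1640 with 5% FBS and 2 mM L-glutamine were plated at 5000–40,000 cells/well and preincubated 24 h at 37 °C before one compound concentration. Time-zero plates were TCA-fixed at drug addition. For suspension cells, settled cells were fixed with cold TCA, then SRB-stained and read at 515 nm. Percent growth was calculated from time-zero, control and treated absorbances.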

[2] = system: SF-295; assay: Anticancer activity against human SF295 cells assessed as cell growth at 10^-5 M after 48 hrs by SRB assay; assay type: functional; conditions: SF-295, 48 h, read-out: Activity
[3] = system: HCT-15; assay: Anticancer activity against human HCT15 cells assessed as cell growth at 10^-5 M after 48 hrs by SRB assay; assay type: functional; conditions: HCT-15, 48 h, read-out: Activity
In short: (§1)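 NCI-60 single-dose screen at one concentration. Cells grown in RPMI 1640 with 5% FBS and 2 mM L-glutamine, plated at 5000–40,000 cells/well, and pre-incubated 24 h at 37 °C in 5% CO2 before DMSO-dissolved drug was added. Cells fixed with TCA, SRB-stained, absorbance read at 515 nm. Percent growth calculated against time-zero and untreated control plates.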

[4] = system: A498; assay: Anticancer activity against human A498 cells assessed as cell growth at 10^-5 M after 48 hrs by SRB assay; assay type: functional; conditions: A498, 48 h, read-out: Activity; in short: as §1
[5] = system: OVCAR-3; assay: Anticancer activity against human OVCAR3 cells assessed as cell growth at 10^-5 M after 48 hrs by SRB assay; assay type: functional; conditions: OVCAR-3, 48 h, read-out: Activity
[6] = system: NCI-H226; assay: Anticancer activity against human NCI-H226 cells assessed as cell growth at 10^-5 M after 48 hrs by SRB assay; assay type: functional; conditions: NCI-H226, 48 h, read-out: Activity
[7] = system: RPMI-8226; assay: Anticancer activity against human RPMI8226 cells assessed as cell growth at 10^-5 M after 48 hrs by SRB assay; assay type: functional; conditions: RPMI-8226, 48 h, read-out: Activity
[8] = system: KM12; assay: Anticancer activity against human KM12 cells assessed as cell growth at 10^-5 M after 48 hrs by SRB assay; assay type: functional; conditions: KM12, 48 h, read-out: Activity; in short: as §1
[9] = system: OVCAR-5; assay: Anticancer activity against human OVCAR5 cells assessed as cell growth at 10^-5 M after 48 hrs by SRB assay; assay type: functional; conditions: OVCAR-5, 48 h, read-out: Activity
[10] = system: SF-268; assay: Anticancer activity against human SF268 cells assessed as cell growth at 10^-5 M after 48 hrs by SRB assay; assay type: functional; conditions: SF-268, 48 h, read-out: Activity
[11] = system: SNB-75; assay: Anticancer activity against human SNB75 cells assessed as cell growth at 10^-5 M after 48 hrs by SRB assay; assay type: functional; conditions: SNB-75, 48 h, read-out: Activity
In short: (§2)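 NCI-60 single-dose screen: cells in RPMI 1640 with 5% FBS and 2 mM L-glutamine, plated at 5000–40,000 cells/well by doubling time, and preincubated 24 h at 37 °C. Compound given at one concentration from DMSO stock. Cells TCA-fixed and SRB-stained, absorbance at 515 nm. Percent growth relative to time-zero and untreated controls; inhibition % = 100 − growth %.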

[12] = system: K562; assay: Anticancer activity against human K562 cells assessed as cell growth at 10^-5 M after 48 hrs by SRB assay; assay type: functional; conditions: K562, 48 h, read-out: Activity; in short: as §1
[13] = system: Malme-3M; assay: Anticancer activity against human MALME-3M cells assessed as cell growth at 10^-5 M after 48 hrs by SRB assay; assay type: functional; conditions: read-out: Activity; in short: as §1
[14] = system: CAKI-1; assay: Anticancer activity against human Caki1 cells assessed as cell growth at 10^-5 M after 48 hrs by SRB assay; assay type: functional; conditions: CAKI-1, 48 h, read-out: Activity; in short: as §1
[15] = system: ACHN; assay: Anticancer activity against human ACHN cells assessed as cell growth at 10^-5 M after 48 hrs by SRB assay; assay type: functional; conditions: read-out: Activity; in short: as §1
[16] = system: HCC 2998; assay: Anticancer activity against human HCC2998 cells assessed as cell growth at 10^-5 M after 48 hrs by SRB assay; assay type: functional; conditions: HCC 2998, 48 h, read-out: Activity; in short: as §1
[17] = Antiproliferative activity against human A375P cells after 48 hrs by MTT assay; assay type: functional, cell-based
In short: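 A375P cells in DMEM with 10% FBS at 37 °C, 5% CO2. Seeded at 5×10³ cells/well, held 24 h, then treated with 12-point 3-fold serial dilutions for 48 h. Viability by MTT reduction. IC50 values are means of triplicate experiments.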

[18] = system: PC-3; assay: Anticancer activity against human PC3 cells assessed as cell growth at 10^-5 M after 48 hrs by SRB assay; assay type: functional; conditions: PC-3, 48 h, read-out: Activity
[19] = system: SK-MEL-28; assay: Anticancer activity against human SK-MEL-28 cells assessed as cell growth at 10^-5 M after 48 hrs by SRB assay; assay type: functional; conditions: SK-MEL-28, 48 h, read-out: Activity
[20] = system: MDA-MB-435; assay: Anticancer activity against human MDA-MB-435 cells assessed as cell growth at 10^-5 M after 48 hrs by SRB assay; assay type: functional; conditions: MDA-MB-435, 48 h, read-out: Activity
[21] = system: LOX IMVI; assay: Anticancer activity against human LOXIMVI cells assessed as cell growth at 10^-5 M after 48 hrs by SRB assay; assay type: functional; conditions: read-out: Activity; in short: as §1
[22] = system: OVCAR-8; assay: Anticancer activity against human OVCAR8 cells assessed as cell growth at 10^-5 M after 48 hrs by SRB assay; assay type: functional; conditions: OVCAR-8, 48 h, read-out: Activity
[23] = system: 786-0; assay: Anticancer activity against human 786-0 cells assessed as cell growth at 10^-5 M after 48 hrs by SRB assay; assay type: functional; conditions: 786-0, 48 h, read-out: Activity; in short: as §1
[24] = system: SN12C; assay: Anticancer activity against human SN12C cells assessed as cell growth at 10^-5 M after 48 hrs by SRB assay; assay type: functional; conditions: read-out: Activity
[25] = system: SK-OV-3; assay: Anticancer activity against human SKOV3 cells assessed as cell growth at 10^-5 M after 48 hrs by SRB assay; assay type: functional; conditions: SK-OV-3, 48 h, read-out: Activity
[26] = system: DU-145; assay: Anticancer activity against human DU145 cells assessed as cell growth at 10^-5 M after 48 hrs by SRB assay; assay type: functional; conditions: DU-145, 48 h, read-out: Activity; in short: as §1
[27] = system: U-251; assay: Anticancer activity against human U251 cells assessed as cell growth at 10^-5 M after 48 hrs by SRB assay; assay type: functional; conditions: U-251, 48 h, read-out: Activity; in short: as §2

Row | Compound | growth at 10 µM [1] [%] | growth at 10 µM [2] [%] | growth at 10 µM [3] [%] | growth at 10 µM [4] [%] | growth at 10 µM [5] [%] | growth at 10 µM [6] [%] | growth at 10 µM [7] [%] | growth at 10 µM [8] [%] | growth at 10 µM [9] [%] | growth at 10 µM [10] [%] | growth at 10 µM [11] [%] | growth at 10 µM [12] [%] | growth at 10 µM [13] [%] | growth at 10 µM [14] [%] | growth at 10 µM [15] [%] | growth at 10 µM [16] [%] | IC50 [17] [µM] | growth at 10 µM [18] [%] | growth at 10 µM [19] [%] | growth at 10 µM [20] [%] | other results
1 | COc1cccc(-c2nc3sccn3c2-c2ccnc(NCCNC(=O)c3cc(C(F)(F)F)cc(C(F)(F)F)c3)n2)c1 | 131 | 94.5 | 83.8 | 95.6 | 90.9 | 102 | 50 | 79.4 | 101 | 82.5 | 75.8 | 83.5 | 94.1 | 85.9 | 88.2 | 90.2 | > 10 | 49.5 | 97.6 | 83.9 | growth at 10 µM [21]: 92.5%; growth at 10 µM [22]: 82.4%; growth at 10 µM [23]: 75.9%; growth at 10 µM [24]: 90.8%; growth at 10 µM [25]: 97%; growth at 10 µM [26]: 94.4%; growth at 10 µM [27]: 92%
2 | COc1cccc(-c2nc3sccn3c2-c2ccnc(NCCNC(=O)c3ccc(N4CCOCC4)c(C(F)(F)F)c3)n2)c1 | 85.2 | 69.2 | 66.6 | 64.6 | 93.8 | 85.4 | 39 | 76.2 | 96.9 | 89.7 | 82.5 | 32.6 | 78.4 | 68.8 | 70.6 | 93.3 | > 10 | 60.8 | 89.5 | 60.8 | growth at 10 µM [21]: 73.5%; growth at 10 µM [22]: 62.4%; growth at 10 µM [23]: 71.5%; growth at 10 µM [24]: 91.7%; growth at 10 µM [25]: 82.8%; growth at 10 µM [26]: 111%; growth at 10 µM [27]: 87.2%
3 | O=C(NCCNc1nccc(-c2c(-c3cccc(O)c3)nc3sccn23)n1)c1ccccc1 | 93.3 | 67.4 | 88.4 | 48 | 92.3 | 54.5 | 76.8 | 75.9 | 90.6 | 80.7 | 54.4 | 62.8 | 9.31 | 87.9 | 60.5 | 97.8 | 0.5 | 68.5 | 37.8 | 24 | growth at 10 µM [21]: 23.2%; growth at 10 µM [22]: 66.6%; growth at 10 µM [23]: 66.5%; growth at 10 µM [24]: 66.4%; growth at 10 µM [25]: 65.1%; growth at 10 µM [26]: 90.5%; growth at 10 µM [27]: 61.9%
4 | O=C(NCCNc1nccc(-c2c(-c3cccc(O)c3)nc3sccn23)n1)c1ccccc1O | 59.8 | 46.4 | 54.5 | 104 | 60.2 | 80.5 | 11.6 | 46.7 | 88.7 | 62.5 | 40.6 | 40.5 | 14.6 | 24.3 | 46.1 | 81 | 3.2 | 51.1 | 41.4 | 14.3 | growth at 10 µM [21]: 33.5%; growth at 10 µM [22]: 41.3%; growth at 10 µM [23]: 64.6%; growth at 10 µM [24]: 48%; growth at 10 µM [25]: 60.5%; growth at 10 µM [26]: 67.2%; growth at 10 µM [27]: 61.6%
